{"source": "ChEMBL document CHEMBL1157458", "about": "“Exploring the substituent effects on a novel series of C1'-dimethyl-aryl Delta8-tetrahydrocannabinol analogs” (Bioorg Med Chem, 2008)", "key": {"Cannabinoid receptor 1": {"target": "Cannabinoid receptor 1 (Homo sapiens, UniProt P21554)", "sequence (P21554 whole entry)": "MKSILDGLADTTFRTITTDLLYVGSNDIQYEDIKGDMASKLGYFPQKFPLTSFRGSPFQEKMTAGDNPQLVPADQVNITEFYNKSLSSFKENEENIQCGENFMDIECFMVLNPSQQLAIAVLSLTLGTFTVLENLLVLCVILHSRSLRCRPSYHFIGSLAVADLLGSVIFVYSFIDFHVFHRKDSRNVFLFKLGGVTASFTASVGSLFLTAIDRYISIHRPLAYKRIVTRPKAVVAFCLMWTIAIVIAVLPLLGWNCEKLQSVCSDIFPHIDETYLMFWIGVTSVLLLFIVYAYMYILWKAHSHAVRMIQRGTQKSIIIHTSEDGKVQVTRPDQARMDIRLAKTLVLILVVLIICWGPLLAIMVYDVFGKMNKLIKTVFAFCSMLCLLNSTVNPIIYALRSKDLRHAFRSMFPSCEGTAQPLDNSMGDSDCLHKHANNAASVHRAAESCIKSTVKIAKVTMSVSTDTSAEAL", "assay": "Displacement of [3H]CP-55940 from human CB1 receptor expressed in HEK293 cells", "format": "cell-based"}, "Homo sapiens": {"species_on_record": "Homo sapiens", "assay": "Selectivity ratio of Ki for human CB1 receptor to Ki for human CB2 receptor"}, "Cannabinoid receptor 2": {"target": "Cannabinoid receptor 2 (Homo sapiens, UniProt P34972)", "sequence (P34972 whole entry)": "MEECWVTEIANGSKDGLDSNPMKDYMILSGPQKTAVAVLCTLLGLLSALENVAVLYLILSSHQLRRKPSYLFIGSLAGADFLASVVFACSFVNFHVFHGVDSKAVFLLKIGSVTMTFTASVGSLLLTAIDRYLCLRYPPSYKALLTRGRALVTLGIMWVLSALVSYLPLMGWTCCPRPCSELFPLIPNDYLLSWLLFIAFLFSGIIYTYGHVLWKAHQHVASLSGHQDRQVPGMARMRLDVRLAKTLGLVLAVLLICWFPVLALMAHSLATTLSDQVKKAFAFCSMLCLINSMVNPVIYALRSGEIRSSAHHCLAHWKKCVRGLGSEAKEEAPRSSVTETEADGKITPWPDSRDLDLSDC", "assay": "Displacement of [3H]CP-55940 from human CB2 receptor expressed in CHO-K1 cells", "format": "cell-based"}, "[1]": {"assay": "Cytotoxicity against human U87 cells by side flank model relative to control", "format": "functional, U-87MG ATCC", "conditions": "U-87 MG"}, "[2]": {"assay": "Cytotoxicity against human MT310 cells assessed as cell death after 18 hrs", "format": "functional, cell-based", "outline": "(§1)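 Glioma lines (U-87MG, T98G, LN-229, DBTRG-O5MG, primary MT310) plated at 70% confluency in 100 µl supplemented medium, left overnight at 37 °C to adhere. Cells were then exposed to escalating drug amounts for 18 h. Viability was measured by CCK-8 absorbance at 450 nm relative to untreated controls. Values are the mean of three data points per determination, three independent determinations.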"}, "[3]": {"assay": "Cytotoxicity against human LN229 cells assessed as cell death after 18 hrs", "format": "functional, cell-based", "conditions": "LN-229, 18 h", "outline": "as §1"}, "[4]": {"assay": "Cytotoxicity against human DBTRG-O5MG cells assessed as cell death after 18 hrs", "format": "functional, cell-based", "outline": "as §1"}, "T98G": {"system": "T98G", "assay": "Cytotoxicity against human T98G cells assessed as cell death after 18 hrs", "format": "functional, cell-based", "outline": "as §1"}, "[5]": {"assay": "Cytotoxicity against human U87MG cells assessed as cell death after 18 hrs", "format": "functional, U-87MG ATCC", "outline": "as §1"}}}
{"smiles": "CC1=CC[C@@H]2[C@@H](C1)c1c(O)cc(C(C)(C)c3cccc(C)c3)cc1OC2(C)C", "values": [{"measurement": "Ki", "setting": "Cannabinoid receptor 1", "result": 2.53, "unit": "nM"}, {"measurement": "Ratio Ki", "setting": "Homo sapiens", "result": 2.24}, {"measurement": "Ki", "setting": "Cannabinoid receptor 2", "result": 1.13, "unit": "nM"}]}
{"smiles": "CC1=CC[C@@H]2[C@@H](C1)c1c(O)cc(C(C)(C)c3cccc(F)c3)cc1OC2(C)C", "values": [{"measurement": "Ki", "setting": "Cannabinoid receptor 1", "result": 5.26, "unit": "nM"}, {"measurement": "Ratio Ki", "setting": "Homo sapiens", "result": 5.84}, {"measurement": "Ki", "setting": "Cannabinoid receptor 2", "result": 0.9, "unit": "nM"}]}
{"smiles": "CC1=CC[C@@H]2[C@@H](C1)c1c(O)cc(C(C)(C)c3cccs3)cc1OC2(C)C", "values": [{"measurement": "EC50", "setting": "[1]", "result": 1830, "unit": "nM"}, {"measurement": "Ki", "setting": "Cannabinoid receptor 1", "result": 1.08, "unit": "nM"}, {"measurement": "EC50", "setting": "[2]", "result": 4100, "unit": "nM"}, {"measurement": "Ratio Ki", "setting": "Homo sapiens", "result": 4}, {"measurement": "EC50", "setting": "[3]", "result": 2020, "unit": "nM"}, {"measurement": "Ki", "setting": "Cannabinoid receptor 2", "result": 0.27, "unit": "nM"}, {"measurement": "EC50", "setting": "[4]", "result": 2670, "unit": "nM"}, {"measurement": "EC50", "setting": "T98G", "result": 2210, "unit": "nM"}]}
{"smiles": "CC1=CC[C@@H]2[C@@H](C1)c1c(O)cc(C(C)(C)c3ccc(C)cc3)cc1OC2(C)C", "values": [{"measurement": "Ki", "setting": "Cannabinoid receptor 1", "result": 3.13, "unit": "nM"}, {"measurement": "Ratio Ki", "setting": "Homo sapiens", "result": 3.56}, {"measurement": "Ki", "setting": "Cannabinoid receptor 2", "result": 0.88, "unit": "nM"}]}
{"smiles": "CC1=CC[C@@H]2[C@@H](C1)c1c(O)cc(C(C)(C)c3ccc(C(N)=O)cc3)cc1OC2(C)C", "values": [{"measurement": "Ratio Ki", "setting": "Homo sapiens", "result": 1.01}]}
{"smiles": "CC1=CC[C@@H]2[C@@H](C1)c1c(O)cc(C(C)(C)c3cc(C)cc(C)c3)cc1OC2(C)C", "values": [{"measurement": "Ki", "setting": "Cannabinoid receptor 1", "result": 11, "unit": "nM"}, {"measurement": "Ratio Ki", "setting": "Homo sapiens", "result": 1.48}, {"measurement": "Ki", "setting": "Cannabinoid receptor 2", "result": 7.45, "unit": "nM"}]}
{"smiles": "CCc1ccc(C(C)(C)c2cc(O)c3c(c2)OC(C)(C)[C@@H]2CC=C(C)C[C@@H]32)cc1", "values": [{"measurement": "EC50", "setting": "[1]", "result": 2520, "unit": "nM"}, {"measurement": "Ki", "setting": "Cannabinoid receptor 1", "result": 1.85, "unit": "nM"}, {"measurement": "EC50", "setting": "[2]", "result": 4110, "unit": "nM"}, {"measurement": "Ratio Ki", "setting": "Homo sapiens", "result": 2.76}, {"measurement": "EC50", "setting": "[3]", "result": 1670, "unit": "nM"}, {"measurement": "Ki", "setting": "Cannabinoid receptor 2", "result": 0.67, "unit": "nM"}, {"measurement": "EC50", "setting": "[4]", "result": 3000, "unit": "nM"}, {"measurement": "EC50", "setting": "T98G", "result": 3230, "unit": "nM"}]}
{"smiles": "CC1=CC[C@@H]2[C@@H](C1)c1c(O)cc(C(C)(C)c3ccccc3)cc1OC2(C)C", "values": [{"measurement": "EC50", "setting": "[1]", "result": 3080, "unit": "nM"}, {"measurement": "EC50", "setting": "[2]", "result": 4290, "unit": "nM"}, {"measurement": "Ratio Ki", "setting": "Homo sapiens", "result": 13.5}, {"measurement": "EC50", "setting": "[3]", "result": 2630, "unit": "nM"}, {"measurement": "EC50", "setting": "[4]", "result": 2270, "unit": "nM"}, {"measurement": "Activity", "setting": "[5]", "result": 75, "unit": "%"}, {"measurement": "EC50", "setting": "T98G", "result": 4680, "unit": "nM"}]}
{"smiles": "CCCc1ccc(C(C)(C)c2cc(O)c3c(c2)OC(C)(C)[C@@H]2CC=C(C)C[C@@H]32)cc1", "values": [{"measurement": "EC50", "setting": "[1]", "result": 3170, "unit": "nM"}, {"measurement": "Ki", "setting": "Cannabinoid receptor 1", "result": 1.77, "unit": "nM"}, {"measurement": "EC50", "setting": "[2]", "result": 6460, "unit": "nM"}, {"measurement": "Ratio Ki", "setting": "Homo sapiens", "result": 0.23}, {"measurement": "EC50", "setting": "[3]", "result": 2440, "unit": "nM"}, {"measurement": "Ki", "setting": "Cannabinoid receptor 2", "result": 7.83, "unit": "nM"}, {"measurement": "EC50", "setting": "[4]", "result": 3580, "unit": "nM"}, {"measurement": "EC50", "setting": "T98G", "result": 3630, "unit": "nM"}]}
{"smiles": "CC1=CC[C@@H]2[C@@H](C1)c1c(O)cc(C(C)(C)c3ccccc3C)cc1OC2(C)C", "values": [{"measurement": "Ki", "setting": "Cannabinoid receptor 1", "result": 34.4, "unit": "nM"}, {"measurement": "Ratio Ki", "setting": "Homo sapiens", "result": 3.23}, {"measurement": "Ki", "setting": "Cannabinoid receptor 2", "result": 10.7, "unit": "nM"}]}
{"smiles": "CC1=CC[C@@H]2[C@@H](C1)c1c(O)cc(C(C)(C)c3cccc(C#N)c3)cc1OC2(C)C", "values": [{"measurement": "Ki", "setting": "Cannabinoid receptor 1", "result": 2.72, "unit": "nM"}, {"measurement": "Ratio Ki", "setting": "Homo sapiens", "result": 2.98}, {"measurement": "Ki", "setting": "Cannabinoid receptor 2", "result": 0.91, "unit": "nM"}]}
{"smiles": "CC1=CC[C@@H]2[C@@H](C1)c1c(O)cc(C(C)(C)c3cccc(Br)c3)cc1OC2(C)C", "values": [{"measurement": "Ki", "setting": "Cannabinoid receptor 1", "result": 1.59, "unit": "nM"}, {"measurement": "Ratio Ki", "setting": "Homo sapiens", "result": 2.94}, {"measurement": "Ki", "setting": "Cannabinoid receptor 2", "result": 0.54, "unit": "nM"}]}
{"smiles": "CC1=CC[C@@H]2[C@@H](C1)c1c(O)cc(C(C)(C)c3ccc(F)cc3)cc1OC2(C)C", "values": [{"measurement": "EC50", "setting": "[1]", "result": 2550, "unit": "nM"}, {"measurement": "Ki", "setting": "Cannabinoid receptor 1", "result": 76.1, "unit": "nM"}, {"measurement": "EC50", "setting": "[2]", "result": 8780, "unit": "nM"}, {"measurement": "Ratio Ki", "setting": "Homo sapiens", "result": 6.14}, {"measurement": "EC50", "setting": "[3]", "result": 2020, "unit": "nM"}, {"measurement": "Ki", "setting": "Cannabinoid receptor 2", "result": 12.4, "unit": "nM"}, {"measurement": "EC50", "setting": "[4]", "result": 3080, "unit": "nM"}, {"measurement": "EC50", "setting": "T98G", "result": 3300, "unit": "nM"}]}
{"smiles": "CC1=CC[C@@H]2[C@@H](C1)c1c(O)cc(C(C)(C)c3ccc(C#N)cc3)cc1OC2(C)C", "values": [{"measurement": "Ki", "setting": "Cannabinoid receptor 1", "result": 9.25, "unit": "nM"}, {"measurement": "Ratio Ki", "setting": "Homo sapiens", "result": 3.66}, {"measurement": "Ki", "setting": "Cannabinoid receptor 2", "result": 2.53, "unit": "nM"}]}
{"smiles": "CC1=CC[C@@H]2[C@@H](C1)c1c(O)cc(C(C)(C)c3ccc(Cl)cc3)cc1OC2(C)C", "values": [{"measurement": "EC50", "setting": "[1]", "result": 3270, "unit": "nM"}, {"measurement": "Ki", "setting": "Cannabinoid receptor 1", "result": 18.8, "unit": "nM"}, {"measurement": "EC50", "setting": "[2]", "result": 7310, "unit": "nM"}, {"measurement": "Ratio Ki", "setting": "Homo sapiens", "result": 11.2}, {"measurement": "EC50", "setting": "[3]", "result": 2870, "unit": "nM"}, {"measurement": "Ki", "setting": "Cannabinoid receptor 2", "result": 1.68, "unit": "nM"}, {"measurement": "EC50", "setting": "[4]", "result": 4610, "unit": "nM"}, {"measurement": "EC50", "setting": "T98G", "result": 3400, "unit": "nM"}]}
{"smiles": "CC1=CC[C@@H]2[C@@H](C1)c1c(O)cc(C(C)(C)c3ccc(Br)cc3)cc1OC2(C)C", "values": [{"measurement": "Ki", "setting": "Cannabinoid receptor 1", "result": 5.03, "unit": "nM"}, {"measurement": "Ratio Ki", "setting": "Homo sapiens", "result": 3.26}, {"measurement": "Ki", "setting": "Cannabinoid receptor 2", "result": 1.54, "unit": "nM"}]}
{"smiles": "CC1=CC[C@@H]2[C@@H](C1)c1c(O)cc(C(C)(C)c3cccc(Cl)c3)cc1OC2(C)C", "values": [{"measurement": "Ki", "setting": "Cannabinoid receptor 1", "result": 2.8, "unit": "nM"}, {"measurement": "Ratio Ki", "setting": "Homo sapiens", "result": 0.79}, {"measurement": "Ki", "setting": "Cannabinoid receptor 2", "result": 3.54, "unit": "nM"}]}
